# Measured values reported in ChEMBL document CHEMBL4689842, “EUbOPEN Chemogenomics Library wave 1” (2021).
# System: Fibroblast
# Assay: Multiplex assay against human fibroblast
# Assay type: toxicity, cell-based
# Method in brief: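 Phenotypes for tubulin, mitochondrial mass and membrane permeability are expressed as per cents of healthy-nucleus cells. Cells were stained live at seeding with Hoechst33342, BioTracker Green Microtubule Cytoskeleton Dye, MitoTracker Red and Annexin V Alexa Fluor 680, then imaged after compound addition on a CQ1 microscope at 37°C and 5% CO2. Machine-learning gating in CellPathfinder separated Hoechst high-intensity objects from normal cells, divided normal cells by nuclear state (healthy, pyknosed, fragmented) and divided pyknosed cells into mitotic or apoptotic.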
# [1] = 12 h, 1 µM, compound concentration 1 uM, replicate 1
# [2] = 12 h, 1 µM, compound concentration 1 uM, replicate 2
# [3] = 12 h, 10 µM, compound concentration 10 uM, replicate 1
# [4] = 12 h, 10 µM, compound concentration 10 uM, replicate 2
# [5] = 24 h, 1 µM, compound concentration 1 uM, replicate 1
# [6] = 24 h, 1 µM, compound concentration 1 uM, replicate 2
# [7] = 24 h, 10 µM, compound concentration 10 uM, replicate 1
# [8] = 24 h, 10 µM, compound concentration 10 uM, replicate 2
smiles,measurement,setting,value
O=c1[nH]c2ccccc2n1C1CCN(Cc2ccc(-c3[nH]c4cc5ncnc5cc4nc3-c3ccccc3)cc2)CC1,Population Apoptotic (%),[1],66%
same,Population Fragmented Nuclei (%),[1],45%
same,Population Healthy Nuclei (%),[1],43%
same,Population Hoechst High Intensity Objects (%),[1],17%
same,Population Membrane Permeable-Phenotype (%),[1],6%
same,Population Mitochondria Different-Phenotype (%),[1],3%
same,Population Mitotic Cells (%),[1],33%
same,Population Normal (%),[1],82%
same,Population Pyknosed Nuclei (%),[1],11%
same,Population Tubulin-Different-Phenotype (%),[1],18%
same,Total Cell Count,[1],251
same,Population Apoptotic (%),[2],83%
same,Population Fragmented Nuclei (%),[2],72%
same,Population Healthy Nuclei (%),[2],19%
same,Population Hoechst High Intensity Objects (%),[2],31%
same,Population Membrane Permeable-Phenotype (%),[2],15%
same,Population Mitochondria Different-Phenotype (%),[2],0%
same,Population Mitotic Cells (%),[2],16%
same,Population Normal (%),[2],68%
same,Population Pyknosed Nuclei (%),[2],8%
same,Population Tubulin-Different-Phenotype (%),[2],23%
same,Total Cell Count,[2],99
same,Population Apoptotic (%),[3],67%
same,Population Fragmented Nuclei (%),[3],50%
same,Population Healthy Nuclei (%),[3],37%
same,Population Hoechst High Intensity Objects (%),[3],55%
same,Population Membrane Permeable-Phenotype (%),[3],33%
same,Population Mitochondria Different-Phenotype (%),[3],4%
same,Population Mitotic Cells (%),[3],32%
same,Population Normal (%),[3],44%
same,Population Tubulin-Different-Phenotype (%),[3],87%
same,Total Cell Count,[3],524
same,Population Apoptotic (%),[4],70%
same,Population Fragmented Nuclei (%),[4],46%
same,Population Healthy Nuclei (%),[4],40%
same,Population Hoechst High Intensity Objects (%),[4],48%
same,Population Membrane Permeable-Phenotype (%),[4],27%
same,Population Mitochondria Different-Phenotype (%),[4],12%
same,Population Mitotic Cells (%),[4],30%
same,Population Normal (%),[4],51%
same,Population Pyknosed Nuclei (%),[4],12%
same,Population Tubulin-Different-Phenotype (%),[4],72%
same,Total Cell Count,[4],158
same,Population Apoptotic (%),[5],45%
same,Population Fragmented Nuclei (%),[5],43%
same,Population Healthy Nuclei (%),[5],40%
same,Population Hoechst High Intensity Objects (%),[5],20%
same,Population Membrane Permeable-Phenotype (%),[5],8%
same,Population Mitochondria Different-Phenotype (%),[5],5%
same,Population Mitotic Cells (%),[5],54%
same,Population Normal (%),[5],79%
same,Population Pyknosed Nuclei (%),[5],15%
same,Population Tubulin-Different-Phenotype (%),[5],16%
same,Total Cell Count,[5],268
same,Population Apoptotic (%),[6],62%
same,Population Fragmented Nuclei (%),[6],70%
same,Population Healthy Nuclei (%),[6],17%
same,Population Hoechst High Intensity Objects (%),[6],31%
same,Population Membrane Permeable-Phenotype (%),[6],0%
same,Population Mitochondria Different-Phenotype (%),[6],27%
same,Population Mitotic Cells (%),[6],37%
same,Population Normal (%),[6],68%
same,Population Pyknosed Nuclei (%),[6],12%
same,Population Tubulin-Different-Phenotype (%),[6],36%
same,Total Cell Count,[6],94
same,Population Apoptotic (%),[7],70%
same,Population Fragmented Nuclei (%),[7],44%
same,Population Healthy Nuclei (%),[7],45%
same,Population Hoechst High Intensity Objects (%),[7],62%
same,Population Membrane Permeable-Phenotype (%),[7],20%
same,Population Mitochondria Different-Phenotype (%),[7],14%
same,Population Mitotic Cells (%),[7],29%
same,Population Normal (%),[7],37%
same,Population Pyknosed Nuclei (%),[7],10%
same,Population Tubulin-Different-Phenotype (%),[7],65%
same,Total Cell Count,[7],437
same,Population Apoptotic (%),[8],56%
same,Population Fragmented Nuclei (%),[8],40%
same,Population Healthy Nuclei (%),[8],36%
same,Population Hoechst High Intensity Objects (%),[8],51%
same,Population Membrane Permeable-Phenotype (%),[8],24%
same,Population Mitochondria Different-Phenotype (%),[8],28%
same,Population Mitotic Cells (%),[8],43%
same,Population Normal (%),[8],48%
same,Population Pyknosed Nuclei (%),[8],23%
same,Population Tubulin-Different-Phenotype (%),[8],40%
same,Total Cell Count,[8],143
